A selection: hits, their analogues and other compounds. The true share with any hit is near 2%.
CAL PDZ FP-1: blocks peptide binding to human CAL PDZ domain. Q9HD26. purified CAL PDZ, TMR-peptide fluorescence polarization, 1 h. inhibition, % at 20 µM. 0.02% of 330,000 active;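 active = highest replicate inhibition of at least 40%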;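 also: plate controls were DMSO neutral control wells for no effect and unlabeled competitor peptide control wells for full effect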
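Test system: tagged CAL PDZ domain / Buffer or medium: sodium phosphate/NaCl buffer pH 7.4 with TCEP, IgG, Thesit / Reagent: TMR-labelled reporter peptide T*-PRC34 bound in PDZ groove / Compound dosing: single point, 20 µM / Schedule: 1 h incubation at room temperature before polarization reading / Technique: fluorescence polarization (mP) / Benchmarks: unlabelled peptide, DMSO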
dFosB activator: mouse delta FosB homodimer activation | P13346 | purified delta FosB, TAMRA-CDK5 oligo fluorescence polarization; percent of positive-control signal above neutral wells | activation, % at 25 µM | 0.99% of 340,000 active | AID 493131;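 active = mean activation above about 17%, with every replicate also reaching it, limit read from the data, passing the limit was not always enough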
Target sequence (P13346 whole entry, looked up): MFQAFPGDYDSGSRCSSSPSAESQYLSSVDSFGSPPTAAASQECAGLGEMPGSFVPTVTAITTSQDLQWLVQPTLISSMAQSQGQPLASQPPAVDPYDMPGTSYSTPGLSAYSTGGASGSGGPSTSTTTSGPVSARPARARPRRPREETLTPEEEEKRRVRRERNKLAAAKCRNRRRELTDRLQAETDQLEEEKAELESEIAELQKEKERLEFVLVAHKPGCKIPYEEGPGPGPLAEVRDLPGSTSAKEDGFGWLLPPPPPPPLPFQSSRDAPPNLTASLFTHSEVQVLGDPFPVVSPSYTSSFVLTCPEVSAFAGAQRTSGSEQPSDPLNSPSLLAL
C2C12 statin: protects C2C12 myotubes from simvastatin toxicity; AID 602340; rescue of ATP level, % at 7.49 µM; ATP luminescence, 48 h; scaled: DMSO 0, geranylgeraniol control 100; 0.78% of 330,000 active;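 active = mean ATP rescue above about 67%, or every replicate alone reaching that limit, limit read from the data, passing the limit was not always enough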;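 also: myotubes were challenged with 10 µM simvastatin during compound exposure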
CAL PDZ FP-2: blocks peptide binding to the human CAL PDZ domain. 0.92% of 300,000 active. inhibition, % at 24.9 µM. purified CAL PDZ, TMR-peptide fluorescence polarization, 1 h. Q9HD26;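 active = mean inhibition of at least 30% with at least half of replicates also reaching 30%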;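 also: 0% = DMSO neutral control and 100% = excess unlabeled competitor peptide PRC23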
S100A4 MyoIIA: inhibitors of human S100A4 binding to myosin IIA peptide | AID 652163 | inhibition, % at 10.7 µM | S100A4/TAMRA-MyoIIA peptide fluorescence polarization | 0.14% of 360,000 active;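 active = mean inhibition of at least 70% across replicates, with every replicate also reaching that level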
Target sequence (P26447 whole entry, looked up): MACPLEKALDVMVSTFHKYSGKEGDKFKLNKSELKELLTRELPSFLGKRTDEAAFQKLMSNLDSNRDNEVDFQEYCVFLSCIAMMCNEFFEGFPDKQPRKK
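Test system: S100A4 monomer protein; Medium: HEPES pH 7.2 with CaCl2, KCl, NaCl, DTT, Triton; Probe or stimulus: TAMRA-labelled myosin IIA heavy-chain peptide probe, 5 nM; Doses: one dose per compound; Times: polarization read 5 min after assay mix addition, stable 5–60 min; Benchmarks: neutral control DMSO, positive control TFP.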
CDK5 p35 inh: CDK5/p35 (human) kinase inhibition; inhibition, % at 10 µM; Q00535+Q15078; 0.01% of 330,000 active; Recombinant CDK5/p35, ADP-Glo luminescence, 60 min;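 active = highest replicate inhibition of at least 50% and at least 75% of replicates reaching 50%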;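 also: plate controls were DMSO neutral control for no effect and GW8510 at 10 µM for full effect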
Active calls of the source: *.

For COc1ccc(Nc2nc(NCc3ccco3)nc(N)c2[N+](=O)[O-])cc1 the results were S100A4 MyoIIA 1.
For Clc1ccc2oc(-c3ccccc3)cc(=NCCCN3CCOCC3)c2c1 the results were CAL PDZ FP-1 0, dFosB activator -9, S100A4 MyoIIA -3 and CDK5 p35 inh 0.
Screening O=C(CNC(=O)c1ccc(OC(F)F)cc1)NCC1(N2CCOCC2)CCCCC1 returned CAL PDZ FP-1 0, dFosB activator 4, C2C12 statin 10, CAL PDZ FP-2 2, S100A4 MyoIIA -13 and CDK5 p35 inh 1.
`COc1cccc(/C=C2\SC(=S)N(CCC(=O)NCCc3ccc(O)cc3)C2=O)c1` gave CAL PDZ FP-1 0, dFosB activator 14, C2C12 statin -1, CAL PDZ FP-2 80*, S100A4 MyoIIA -2 and CDK5 p35 inh 3.
Cc1cccc(Cc2c(C)nc3c(C(=O)NCc4ccco4)cnn3c2C)c1 was read as CAL PDZ FP-1 -4, dFosB activator -21, C2C12 statin 107* and CDK5 p35 inh -2.
`O=C(O)c1ccccc1SCc1cn2cc(Cl)ccc2n1` gave CAL PDZ FP-1 -3, dFosB activator 2, CAL PDZ FP-2 1, S100A4 MyoIIA -4 and CDK5 p35 inh 0.
`Cc1noc(C)c1NC(=O)Nc1ccc2c(c1)CC(=O)N([C@H](C)CO)C[C@H](C)[C@@H](CN(C)Cc1ccc(Oc3ccccc3)cc1)O2` gave C2C12 statin 103*.
For OCCNc1ncnc2c1ncn2[C@H]1CN(Cc2cccs2)C[C@@H](CO)O1 the results were C2C12 statin 17 and S100A4 MyoIIA -2.
Screening Cc1cccc(N(CC(=O)NCCSCc2ccccc2)S(C)(=O)=O)c1 returned CAL PDZ FP-1 -1, dFosB activator -7, C2C12 statin 10, S100A4 MyoIIA 3 and CDK5 p35 inh 3.
For COCCc1nnc(NC(=O)Cc2ccccc2)s1 the results were CAL PDZ FP-1 0, dFosB activator -1, C2C12 statin 89*, CAL PDZ FP-2 -1 and CDK5 p35 inh 0.
For O=[N+]([O-])c1c(Nc2ccccc2O)ccc2nonc12 the results were CAL PDZ FP-1 -1, dFosB activator 0, C2C12 statin 5, CAL PDZ FP-2 36*, S100A4 MyoIIA 2 and CDK5 p35 inh -1.
Nc1nc(Nc2cccc(Cl)c2)nc(NCc2ccco2)c1[N+](=O)[O-] was read as CAL PDZ FP-1 -3, dFosB activator 58*, CAL PDZ FP-2 -5, S100A4 MyoIIA -6 and CDK5 p35 inh 0.
C[C@]12C=CC(=O)C=C1CCC1C2CC[C@@]2(C)C1CCC21OCCO1 (stereo partly specified) was read as CAL PDZ FP-1 -1, dFosB activator -4, C2C12 statin -5, CAL PDZ FP-2 102*, S100A4 MyoIIA 2 and CDK5 p35 inh 0.
`O=C(C[C@H]1CC[C@@H]2[C@H](COC[C@H](O)CN2C(=O)c2cnccn2)O1)NCc1ccc(Oc2ccccc2)cc1` gave C2C12 statin 23.
For CC(C)(C)N(Cc1ccccc1)C(=O)COC(=O)c1ccc(S(=O)(=O)N2CCOCC2)cc1 the results were CAL PDZ FP-1 0, dFosB activator -11, C2C12 statin 1, CAL PDZ FP-2 39*, S100A4 MyoIIA -2 and CDK5 p35 inh 0.
NC(=O)NC(=O)CSc1nc(-c2ccccc2)c(-c2ccccc2)n1CC1CCCO1 (stereo unspecified) was read as CAL PDZ FP-1 -2, dFosB activator -2, C2C12 statin 139*, CAL PDZ FP-2 -3 and CDK5 p35 inh 0.
CC(C)NC(=O)N(C)C[C@@H]1Oc2ccc(NC(=O)c3ccncc3)cc2CC(=O)N([C@@H](C)CO)C[C@@H]1C was read as C2C12 statin -1 and S100A4 MyoIIA -3.
`Cc1ccc(CNc2ncnc3[nH]ncc23)cc1` gave CAL PDZ FP-1 5, dFosB activator -6, C2C12 statin 6, CAL PDZ FP-2 62*, S100A4 MyoIIA 0 and CDK5 p35 inh 1.
COc1ccc(NS(=O)(=O)c2ccc(O)c(C(=O)OCC(=O)N3CCCCC3)c2)cc1 was read as CAL PDZ FP-1 -1, dFosB activator -2, C2C12 statin 4, CAL PDZ FP-2 39*, S100A4 MyoIIA 3 and CDK5 p35 inh -1.
Screening COc1ccc(OC)c2sc(N(CCN(C)C)C(=O)/C=C/c3cccs3)nc12 returned CAL PDZ FP-1 -1, dFosB activator 40*, C2C12 statin -35, CAL PDZ FP-2 -3, S100A4 MyoIIA 0 and CDK5 p35 inh -4.
For C=CCn1c(O)c(N=NC(=O)CNC(=O)/C=C/c2ccc(OC)cc2)c2ccccc21 the results were CAL PDZ FP-1 0, dFosB activator -11, CAL PDZ FP-2 59*, S100A4 MyoIIA 1 and CDK5 p35 inh 1.
Screening COc1cccc(/C=C/C(=O)OCC(=O)c2ccc3c(c2)NC(=O)CO3)c1OC returned CAL PDZ FP-1 -1, dFosB activator -11, C2C12 statin 4, CAL PDZ FP-2 -6, S100A4 MyoIIA -2 and CDK5 p35 inh -2.
Screening O=C(N/N=C/c1cc([N+](=O)[O-])ccc1O)C1CC1 returned CAL PDZ FP-1 18, dFosB activator -2, C2C12 statin -36, CAL PDZ FP-2 79*, S100A4 MyoIIA -6 and CDK5 p35 inh 1.
COc1ccc(-c2noc(-c3ccccc3C(=O)NCC3CCCO3)n2)cc1 (stereo unspecified) was read as CAL PDZ FP-1 -1, dFosB activator 2, CAL PDZ FP-2 70*, S100A4 MyoIIA 0 and CDK5 p35 inh 0.
`CCOC(=O)c1ccccc1NC(=O)COC(=O)C1CC(=O)N(CCc2ccccc2)C1` (stereo unspecified) gave CAL PDZ FP-1 -3, dFosB activator -7, C2C12 statin -14, CAL PDZ FP-2 -3, S100A4 MyoIIA -7 and CDK5 p35 inh -3.
For CN1OC[C@@H]2CN(Cc3ccc(Cl)cc3)[C@H](c3ccc(N4CCCCC4)cc3)C[C@@H]21 the results were C2C12 statin 27 and S100A4 MyoIIA 21.
`COc1ccccc1CC(=O)NNC(=O)c1cccs1` gave CAL PDZ FP-1 -1, dFosB activator -8, C2C12 statin -5, S100A4 MyoIIA 1 and CDK5 p35 inh 0.
`O=C(CCc1nc2ccccc2[nH]1)Nc1ccccc1` gave CAL PDZ FP-1 0, dFosB activator -2, C2C12 statin -4 and CDK5 p35 inh -2.
Screening CCCC#Cc1ccc([C@@H]2[C@@H](CO)N3CCCCN(S(=O)(=O)Cc4ccccc4)C[C@@H]23)cc1 returned C2C12 statin -3 and S100A4 MyoIIA -22.
